Measurements published in PubChem BioAssay.
Calls of active or inactive are those of the source.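 How the source made its calls, unless noted: active means inhibition above 20% together with a positive visual image hit; inconclusive means visual image hit but inhibition not above 20%; inactive means no visual image hit.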

Key:
[1] = inhibitors of TNFa-induced NFkB p65 translocation, primary screen, imaging, HUVEC, MLSMR starter and 10KST1 sets (AID 438); conditions: HUVEC TNFa-induced p65 nuclear translocation; cell count: measured here: nuclei count (cytotoxicity indicator), at 2.08 µM; inhibition: at 2 µM, stronger effect = higher value, 0% TNFa-plus-vehicle, 100% no-TNFa wells;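 further: compound added about 3h40 before a 20 min TNFalpha stimulation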;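 on inhibition: signal is the nuclear over cytoplasmic p65 intensity ratio per well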
[2] = reduction of polyQ htt aggregates in cells – imaging, exon1htt(103Q)mCFP cells, high-content imaging, primary screen (AID 483;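 active means visual image review flags a hit and inhibition of aggregation exceeds 20%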;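 further: compound exposure lasted 3 days before fixation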;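 on nuclei count: percent of the per-plate median nuclei count of sample wells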); conditions: exon1htt(103Q)mCFP cell line, aggregate imaging, at 2 µM; inhibition of aggregation: stronger effect = higher value; nuclei count: measured here: cell count, toxicity
[3] = endothelial E-selectin expression blockers – imaging, HUVEC, immunofluorescence, MLSMR starter and 10KST1 sets, primary screen (AID 487;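 active means visually confirmed hit in the image check and inhibition above 20%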;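 on inhibition: signal is fraction of cell area covered by stained E-selectin grains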;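 on nuclei count: 100% = median nuclei count of all wells on the same plate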); conditions: HUVEC TNFalpha-induced E-selectin immunofluorescence imaging, at 2 µM; inhibition: stronger effect = higher value; nuclei count: measured here: cell number, toxicity
[4] = biological target: Voltage-gated potassium channel subunit beta-2 (Rattus norvegicus) (UniProt P62483); test: inhibitors of rat Kvbeta2 reductase activity – biochemical, NADPH fluorescence, primary screen (AID 622;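 active means fluorescence slope higher than the sample average by over 3 SD, cut at about -0.22 in these data, passing the limit was not always enough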;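 further: slope of raw intensity against log time taken from 70 to 1610 s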); conditions: recombinant KvBeta, 4-cyanobenzaldehyde reduction, at 10 µM, stronger effect = higher value
[5] = biological target: Voltage-gated potassium channel subunit beta-2 (Rattus norvegicus) (UniProt P62483); test: enhancers of rat Kvbeta2 NADPH turnover – biochemical, NADPH fluorescence, primary screen (AID 623;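 active means NADPH fluorescence slope more negative than the mean of all samples by about 3 SD, 99.7% confidence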;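 further: fluorescence intensity change per second fitted from 20 to 320 s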); conditions: Recombinant KvBeta, NADPH fluorescence decrease slope, 10 min; at 10 µM; stronger effect = lower value
[6] = biological target: Muscarinic acetylcholine receptor M4 (Homo sapiens) (UniProt P08173); test: M4-linked GIRK flux change, two-sided – cell-based, HEK293 M4/GIRK, thallium flux, BTC-AM, M4 allosteric agonist project, primary screen (AID 625;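 active means fluorescence slope after compound addition differing from the mean of all tested samples at 99.7% confidence, mostly higher but some lower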;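 further: thallium influx through GIRK channels coupled to M4 in HEK293 cells with BTC-AM dye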); conditions: at 10 µM, actives lie on both sides
Outline: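 assay system = HEK293 cells with M4 receptor and GIRK channels | medium = pH 7.3 thallium assay buffer | doses = 10 µM final, single point | timing = cells overnight at 37 °C, BTC-AM loading 1 h, reads 2 min total | signal = BTC-AM fluorescence, 1 Hz kinetic reads | read-out = post-addition slope, 15–24 s, of baseline-normalized fluorescence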

[7] = blockers of RIG-like receptor reporter activation – cell-based, Sendai virus stimulus, luciferase, 10K MLSCN set, TLR/RLR signaling modifier project, primary screen (AID 602276;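 active means inhibition at or above 50% at 10 µM; inactive means inhibition below 50%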;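 further: firefly luciferase from ISG56 promoter only with Renilla not read in this screen; 0% = Sendai virus plus DMSO and 100% = medium plus DMSO without virus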); conditions: HEK293 RL24 IRF3 luciferase reporter, at 10 µM, stronger effect = higher value
[8] = TLR3 IRF3 reporter activation blockers – cell-based, poly I:C stimulus, luciferase, 10K MLSCN set, primary screen (AID 602277;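 active means inhibition of the reporter signal at or above 50%; inactive means inhibition below 50%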); conditions: HEK293-TLR3 RL24 IRF3 luciferase reporter, at 10 µM, stronger effect = higher value

Voltage-gated potassium channel subunit beta-2 (Rattus norvegicus), sequence (P62483 whole entry, looked up): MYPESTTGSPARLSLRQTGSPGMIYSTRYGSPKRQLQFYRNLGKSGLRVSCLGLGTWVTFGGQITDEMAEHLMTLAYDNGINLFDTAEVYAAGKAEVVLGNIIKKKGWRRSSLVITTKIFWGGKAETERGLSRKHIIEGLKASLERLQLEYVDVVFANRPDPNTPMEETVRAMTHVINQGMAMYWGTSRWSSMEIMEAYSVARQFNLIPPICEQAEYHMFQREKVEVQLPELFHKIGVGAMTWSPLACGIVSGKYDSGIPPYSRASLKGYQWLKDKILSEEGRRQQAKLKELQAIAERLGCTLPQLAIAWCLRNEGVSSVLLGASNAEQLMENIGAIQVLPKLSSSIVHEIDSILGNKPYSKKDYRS
Muscarinic acetylcholine receptor M4 (Homo sapiens), sequence (P08173 whole entry, looked up): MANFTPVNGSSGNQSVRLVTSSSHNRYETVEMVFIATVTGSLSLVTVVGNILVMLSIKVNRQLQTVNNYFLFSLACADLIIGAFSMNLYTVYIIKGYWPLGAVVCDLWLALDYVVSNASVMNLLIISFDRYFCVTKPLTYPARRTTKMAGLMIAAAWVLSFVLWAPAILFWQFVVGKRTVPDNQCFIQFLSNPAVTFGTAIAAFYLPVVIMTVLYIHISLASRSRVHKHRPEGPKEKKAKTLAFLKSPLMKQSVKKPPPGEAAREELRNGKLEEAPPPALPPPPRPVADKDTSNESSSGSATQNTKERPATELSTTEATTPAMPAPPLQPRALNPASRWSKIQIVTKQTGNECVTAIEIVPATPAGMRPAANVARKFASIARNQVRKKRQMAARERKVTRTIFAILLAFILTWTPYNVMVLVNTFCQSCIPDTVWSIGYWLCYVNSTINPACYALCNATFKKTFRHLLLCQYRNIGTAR

SMILES | cell count [1] | inhibition [1] | inhibition of aggregation [2] | nuclei count [2] [%] | inhibition [3] | nuclei count [3] [%] | fluorescence slope [4] | NADPH fluorescence slope [5] | fluorescence slope [6] | inhibition [7] | inhibition [8]
O=C(CN1CCCN(S(=O)(=O)c2ccc(Br)cc2)CC1)Nc1ccc2cn[nH]c2c1 | 432 | -1.3% (inactive) | 11% (inactive) | 103 | -23.3% (inactive) | 134 | -0.517 (inactive) | -0.000173 (inactive) | 0.00424 (inactive) | -14.5% (inactive) | 2.45% (inactive)
Cn1nnnc1SCC(=O)NCc1ccco1 | 467 | 4.6% (inactive) | -7.3% (inactive) | 133 | -60.2% (inactive) | 172 | -0.443 (inactive) | 0.000107 (inactive) | 0.00818 (inactive) | -10.5% (inactive) | -15.1% (inactive)
CCc1ccc2nc(NC(=O)CSCc3c(C)noc3C)sc2c1 | 416 | -2% (inactive) | -12.1% (inactive) | 105 | -87.1% (inactive) | 112 | -0.463 (inactive) | 1.1e-05 (inactive) | 0.00795 (inactive) | -52.6% (inactive) | -109% (inactive)
Cc1ccc(N2CCN(C(=O)c3ccccc3Br)CC2)c(C)c1 | 655 | -20.4% (inactive) | 0% (inactive) | 91.9 | -13.4% (inactive) | 101 | -0.532 (inactive) | 5.2e-06 (inactive) | 0.00352 (inactive) | 15.2% (inactive) | 23.3% (inactive)
C=CCn1c(COc2ccccc2F)nnc1SCC(=O)N1CC(=O)Nc2ccccc21 | 390 | -23.5% (inactive) | 28% (inactive) | 100 | 4% (inactive) | 121 | -0.355 (inactive) | 2.1e-06 (inactive) | 0.00612 (inactive) | -13.7% (inactive) | -13.8% (inactive)
Cc1cc(C)n(-c2nc(C)nc3c2cnn3-c2ccccc2)n1 | 427 | 9.2% (inactive) | -20.7% (inactive) | 97.3 | -60.5% (inactive) | 114 | -0.564 (inactive) | -3.8e-05 (inactive) | 0.0087 (inactive) | 20.1% (inactive) | 20.4% (inactive)
CN1CCN(C(=O)c2cnn3c(C(F)F)cc(C4CC4)nc23)CC1 | 277 | -6.3% (inactive) | -15.2% (inactive) | 63.5 | -8.6% (inactive) | 100 | -0.513 (inactive) | -0.000106 (inactive) | 0.00468 (inactive) | 21% (inactive) | 30% (inactive)
CCCc1cc(C(N)=O)c(NC(=O)c2ccco2)s1 | 356 | -5.6% (inactive) | 2.7% (inactive) | 97.2 | -45% (inactive) | 111 | -0.54 (inactive) | -5.6e-05 (inactive) | 0.00337 (inactive) | -0.517% (inactive) | -22.9% (inactive)
COc1ccccc1-n1cnnc1SCC(=O)c1ccc[nH]1 | 544 | 6.1% (inactive) | 6.1% (inactive) | 96.8 | 17.5% (inactive) | 77.8 | -0.532 (inactive) | -4.3e-05 (inactive) | 0.00668 (inactive) | 9.86% (inactive) | 10.8% (inactive)
O=C(COC(=O)C1(c2ccccc2F)CCCC1)NC1CCS(=O)(=O)C1 (stereo unspecified) | 804 | -6.9% (inactive) | -2.4% (inactive) | 124 | -14.4% (inactive) | 106 | -0.578 (inactive) | -7.2e-06 (inactive) | 0.00752 (inactive) | -1.97% (inactive) | 9.43% (inactive)
CN(C(=O)c1ccccn1)c1nnc(-c2ccncc2)s1 | 551 | 5% (inactive) | -7.6% (inactive) | 111 | -35.7% (inactive) | 109 | -0.267 (inactive) | -1.3e-05 (inactive) | 0.00597 (inactive) | 6.96% (inactive) | -3.15% (inactive)
COc1ccc(CNc2nc3nc(C)cc(C)n3n2)cc1OC | 646 | -15.5% (inactive) | 39.5% (active) | 107 | -5.7% (inactive) | 115 | -0.422 (inactive) | -0.000434 (inactive) | 0.00355 (inactive) | 13.3% (inactive) | 12.9% (inactive)
CCNC(=O)c1ccc(NS(=O)(=O)c2ccccc2)cc1 | 340 | -4.8% (inactive) | 16% (inactive) | 123 | -44.8% (inactive) | 102 | -0.551 (inactive) | -0.000105 (inactive) | 0.00291 (inactive) | 13.3% (inactive) | 12.4% (inactive)
Cc1ncoc1C(=O)Nc1ccccc1C(N)=O | 408 | 3.5% (inactive) | 11.4% (inactive) | 102 | -2.5% (inactive) | 108 | -0.243 (inactive) | -1.8e-07 (inactive) | 0.00516 (inactive) | 1.59% (inactive) | -3.92% (inactive)
CCNc1oc(COc2cccc(C)c2)nc1C#N | 791 | -2.1% (inactive) | 15.8% (inactive) | 114 | -14.2% (inactive) | 111 | -0.57 (inactive) | -5e-05 (inactive) | 0.00641 (inactive) | -43.9% (inactive) | -83.4% (inactive)
Cc1cc(C)n(CCCNC(=O)c2ccc(S(=O)(=O)NCc3ccco3)cc2)n1 | 682 | -4.4% (inactive) | -3.9% (inactive) | 108 | -9.9% (inactive) | 136 | -0.562 (inactive) | -8.3e-05 (inactive) | 0.00603 (inactive) | 18.9% (inactive) | 23% (inactive)
O=C(c1ccc2c(c1)OCO2)N1CCNc2ccccc2C1 | 518 | -0.5% (inactive) | 21.2% (inactive) | 91 | -14.3% (inactive) | 85.2 | -0.559 (inactive) | -3.1e-05 (inactive) | 0.00561 (inactive) | 8.51% (inactive) | 2.68% (inactive)
O=c1c2ccccc2cnn1-c1nc2ccccc2s1 | 480 | -1% (inactive) | -5.1% (inactive) | 98.1 | -33.8% (inactive) | 117 | -0.133 (inactive) | -1.6e-05 (inactive) | 0.00555 (inactive) | 20.5% (inactive) | 93.6% (active)
O=C1CC(c2ccco2)=Nc2ccccc2N1 | 195 | -13.4% (inactive) | 7.9% (inactive) | 78.3 | 9.4% (inactive) | 84.6 | -0.573 (inactive) | 1.4e-05 (inactive) | 0.00527 (inactive) | -1.5% (inactive) | -5.46% (inactive)
CCSc1nnc(NC(=O)CSc2ncccn2)s1 | 278 | 0.5% (inactive) | -3% (inactive) | 105 | -42.2% (inactive) | 111 | -0.529 (inactive) | -4.9e-05 (inactive) | 0.00524 (inactive) | -9.35% (inactive) | 4% (inactive)
Cc1cncn1CCc1nc2c3ccccc3nc(=S)n2[nH]1 | 537 | 0% (inactive) | 4.4% (inactive) | 67.3 | -141% (inactive) | 110 | -0.432 (inactive) | 1.4e-06 (inactive) | 0.00558 (inactive) | 17% (inactive) | 28.8% (inactive)
Cc1ccc(C2N(c3ccc(Cl)c(Cl)c3)C(=O)C3CCCN32)o1 (stereo unspecified) | 495 | -1.5% (inactive) | 7.9% (inactive) | 98.2 | -11.2% (inactive) | 97 | -0.561 (inactive) | -2e-05 (inactive) | 0.0047 (inactive) | 16.9% (inactive) | 18.1% (inactive)
CCOc1ccc(-n2cc(C(=O)Nc3cccc(C)n3)c3cc(OC)c(OC)cc3c2=O)cc1 | 395 | 5.1% (inactive) | 20.8% (inactive) | 82.4 | -8% (inactive) | 94 | -0.414 (inactive) | -0.000102 (inactive) | 0.0107 (inactive) | 13.3% (inactive) | 25.9% (inactive)
C/C(CC(O)(/C=N/O)c1ccccc1)=N\O (stereo unspecified) | 343 | 2.4% (inactive) | 4% (inactive) | 97 | -60.1% (inactive) | 120 | -0.569 (inactive) | -5.8e-05 (inactive) | 0.00371 (inactive) | 14.3% (inactive) | 15.7% (inactive)
CCn1c(=N)n(CC(=O)C23CC4CC(CC(C4)C2)C3)c2ccccc21 | 721 | -26.7% (inactive) | -8.2% (inactive) | 93.6 | -45.9% (inactive) | 117 | -0.271 (inactive) | -1.5e-05 (inactive) | 0.00365 (inactive) | 1.98% (inactive) | 23.3% (inactive)
CC(C)CCNC(=O)NC(=O)CSc1nnc(-c2ccccc2Br)o1 | 538 | -16.6% (inactive) | 2% (inactive) | 104 | -32.9% (inactive) | 125 | -0.458 (inactive) | 2.9e-05 (inactive) | 0.0066 (inactive) | -3.6% (inactive) | 20.3% (inactive)
